Screens (PubChem)
Kir21 block – inhibitors of mouse Kir2.1 inward-rectifier potassium channel. actives 0.85% (n = 310,000). P35561. HEK293-Kir2.1, FluxOR thallium flux fluorescence; active compounds read low. B-score at 10 µM;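 active means fluorescence ratio B-score at or below minus 3 SD of library scores, with starting-brightness B-score within 2 SD, cut at about -4.2 in these data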;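 further: channel flux triggered by added potassium and thallium sulfate stimulus; B-score of peak minus minimum fluorescence over baseline after thallium stimulus; more negative B-score means stronger Kir2.1 block with less thallium influx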
KCNK3 inh – human KCNK3 channel inhibition, primary screen. O14649. CHO-KCNK3 thallium flux, FluxOR fluorescence; active compounds read low. B-score at 10 µM. actives 0.84% (n = 340,000). AID 602410;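 active means B-score under library mean minus 4 SD, starting fluorescence ratio at most library mean plus 5 SD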;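 further: more negative B-score means stronger inhibition of thallium flux through KCNK3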
KCNQ1 block – blocks the human KCNQ1 potassium channel; actives 1.3% (n = 310,000); B-score at 10 µM; P51787; AID 2642; CHO-K1 KCNQ1, FluxOR thallium flux fluorescence; active compounds read high;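 active means compounds whose thallium flux B-score, printed positive for inhibition, exceeds three library SD while starting fluorescence stays within three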;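 further: channel opened by potassium depolarization with thallium stimulus after 20 min compound exposure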
Target sequence (P51787 whole entry, looked up): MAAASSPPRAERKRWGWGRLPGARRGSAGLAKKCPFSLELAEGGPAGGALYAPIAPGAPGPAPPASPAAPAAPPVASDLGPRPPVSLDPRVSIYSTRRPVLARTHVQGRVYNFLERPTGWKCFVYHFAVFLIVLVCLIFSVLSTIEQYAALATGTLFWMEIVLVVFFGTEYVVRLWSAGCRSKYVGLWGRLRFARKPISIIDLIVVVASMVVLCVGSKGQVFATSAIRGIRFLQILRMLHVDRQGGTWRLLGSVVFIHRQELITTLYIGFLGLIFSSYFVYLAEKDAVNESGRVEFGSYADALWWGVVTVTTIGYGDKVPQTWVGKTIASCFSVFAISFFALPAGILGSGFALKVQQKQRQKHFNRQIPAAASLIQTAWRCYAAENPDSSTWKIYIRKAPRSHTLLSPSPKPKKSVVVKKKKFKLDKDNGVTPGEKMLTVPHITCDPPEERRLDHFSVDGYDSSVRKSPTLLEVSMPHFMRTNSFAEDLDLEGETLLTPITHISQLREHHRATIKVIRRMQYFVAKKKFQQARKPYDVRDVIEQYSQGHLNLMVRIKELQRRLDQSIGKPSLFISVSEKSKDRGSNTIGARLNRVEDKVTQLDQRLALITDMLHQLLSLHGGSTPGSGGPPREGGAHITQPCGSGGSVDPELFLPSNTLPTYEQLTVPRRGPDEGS
KCNQ1 act – potentiators or activators of human KCNQ1 potassium channel | AID 2648 | CHO-K1 KCNQ1, thallium flux FluxOR fluorescence; active compounds read high | P51787 | actives 0.35% (n = 310,000) | B-score at 10 µM;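 active means fluorescence ratio B-score, a plate-corrected score, at least three library SD, with initial intensity B-score within 5 SD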
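Schedule – 37 °C overnight plating, 90-min dark dye load, 20-min compound pretreatment · System – stable KCNQ1 CHO-K1 line · Probe or stimulus – thallium- and potassium-containing depolarizing buffer · Measured by – kinetic FluxOR fluorescence, 10 s baseline plus 110 s post-stimulus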
hERG rescue – hERG (human) protection from proarrhythmic block. AID 1511. actives 0.51% (n = 310,000). activation (rescue from dofetilide block), less the hit threshold, % at 10 µM. CHO-hERG, FluxOR thallium flux, dofetilide IC70 present;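 active means activation above the mean of controls blocked by dofetilide plus 5 SD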;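 further: thallium influx through hERG after potassium depolarization seen as dye fluorescence rise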
KCNK9 inh – inhibitors of human KCNK9 two-pore domain potassium channel. Q9NPC2. HEK293 KCNK9, FluxOR thallium flux fluorescence; active compounds read low. B-score at 10 µM. actives 1.2% (n = 310,000). AID 488922;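 active means ratio B-score over 3 SD below the library mean, with starting fluorescence within 5 SD of its mean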;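 further: negative B-score means less thallium flux so channel inhibition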
KCNQ1 block val – human KCNQ1 channel inhibition, validation assay. actives 93% (n = 1,600). AID 588353. shares compounds with KCNQ1 block. inhibition, % at 10 µM. KCNQ1 cell line, FluxOR thallium flux fluorescence;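 active means primary screen active, with duplicate mean exceeding buffer control mean plus 3 SD of buffer wells, cut at about 28% in these data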;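 further: 0% = buffer control ratio and 100% = XE991 inhibitor control ratio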
CHO KCNQ1 ctr – KCNQ1 inhibitor counter-screen hit in parental CHO cells | shares compounds with KCNQ1 block | parental CHO-K1, FluxOR thallium flux fluorescence ratio; active compounds read low; zero means no signal rise above baseline | fluorescence ratio (Tl flux) at 10 µM | actives 21% (n = 1,600) | AID 588366;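 active means mean of duplicate thallium-flux fluorescence ratios in parental host cells more than 5 SD below the buffer control mean, cut at about 0.38 in these data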;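 further: ratio is peak minus minimum fluorescence divided by baseline fluorescence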
KCNQ1 ephys val – blocks human KCNQ1 current in automated patch clamp | shares compounds with KCNQ1 block | KCNQ1-CHO cells | calls only at 10 µM | actives 20% (n = 490) | AID 624120;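 active means KCNQ1 current drop exceeding 3 SD of negative control wells, seen in both duplicate runs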;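 further: steady state current during a 2 s step from -80 to +40 mV; negative values mean current inhibition and positive values mean potentiation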
KCNQ2 spec – selectivity of KCNQ1 inhibitors: inhibition of rat KCNQ2 channel. shares compounds with KCNQ1 block. KCNQ2 cells, FluxOR thallium flux fluorescence. inhibition, % at 10 µM. actives 71% (n = 1,600);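 active means mean percent inhibition of the KCNQ2 thallium signal more than 5 SD above the buffer-only control wells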;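 further: KCNQ2 expressed in CHO cells; 0% = buffer control wells and 100% = XE-991 inhibitor control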
KCNQ1 KCNE1 spec – KCNQ1 inhibitor that also blocks human KCNQ1/KCNE1 channel. shares compounds with KCNQ1 block. KCNQ1/KCNE1 cells, FluxOR thallium flux fluorescence. inhibition, % at 10 µM. actives 77% (n = 1,600);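 active means mean percent inhibition of duplicate wells above the buffer-only control mean plus 3 SD of those controls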;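 further: 0% = buffer only wells and 100% = XE-991 inhibitor control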
KCNK9 inh conf – human KCNK9 inhibitor confirmation | shares compounds with KCNK9 inh | actives 43% (n = 4,900) | inhibition, % at 10 µM | HEK293 KCNK9 cells, FluxOR thallium flux fluorescence | AID 492992;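 active means thallium signal inhibited by more than 5 SD of the compound-free buffer control wells, on both duplicate plates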;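 further: 0% = assay buffer control wells without compound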
Kir21 sel – selectivity of KCNK9 modulators against mouse Kir2.1; shares compounds with KCNK9 inh; Kir2.1 cells, FluxOR thallium flux fluorescence; inhibition, % at 10 µM; actives 4% (n = 4,900); AID 492993;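 active means thallium signal drop more than 5 SD beyond the mean of the no-compound control wells, seen in both duplicate plates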;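 further: signal is fluorescence rise after thallium addition divided by baseline fluorescence; plate controls were assay buffer only for no effect and full block by chlorpromazine control for full effect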
KCNK9 uninduced – second counter-screen for KCNK9 modulators: effect in non-induced cells. shares compounds with KCNK9 inh. non-induced KCNK9-HEK293, FluxOR thallium flux. inhibition, % at 10 µM. actives 40% (n = 4,900). AID 492997;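 active means thallium signal drop beyond 5 SD of the untreated control mean, on both duplicate plates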;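 further: plate controls were buffer only IC0 wells for no effect and SID17386958 at its maximal inhibitory level for full effect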
KCNK3 confirm – confirmation of human KCNK3 two-pore domain potassium channel inhibitors. ratio percent of control, % at 10 µM. actives 99% (n = 2,400). shares compounds with KCNK3 inh. CHO-KCNK3 thallium flux, FluxOR fluorescence; 0% buffer, 100% carvedilol maximal block;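 active means ratio percent of control, averaged over triplicates, above buffer control mean plus 5 SD, cut at about 64% in these data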;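 further: ratio is the fluorescence rise from min to max over baseline after thallium stimulus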
KCNK3 noninduced – KCNK3 inhibitor counter-screen hit in non-induced cells. actives 40% (n = 2,400). non-induced KCNK3 parental cells, FluxOR thallium flux; active compounds read low. AID 651747. thallium flux ratio (lower = more inhibition) at 10 µM. shares compounds with KCNK3 inh;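 active means thallium flux ratio, averaged over three wells, more than 5 SD below the buffer control mean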;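 further: host cells are CHO cells without KCNK3 induction; ratio is peak minus trough fluorescence over baseline then normalized to buffer controls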
The depositor's hits bear a star; i = inactive; / = not tested or not shown. Shown are actives, neighbours in structure and some others; about 3.7% of the full set was active somewhere.

SMILES	Kir21 block	KCNK3 inh	KCNQ1 block	KCNQ1 act	hERG rescue	KCNK9 inh	KCNK9 inh conf	Kir21 sel	KCNK9 uninduced	others
Cc1c(O)ccc(C(=O)CN2CC(C)OC(C)C2)c1O (centres undefined)	0.01	i	i	i	-3	i	/	/	/
CC(C)CC1(CCc2ccccc2)C(=O)NC(=O)NC1=O	/	i	/	/	/	/	/	/	/
Cc1nc2ccc(Br)cc2c(=O)n1-c1ccc([N+](=O)[O-])c(C(F)(F)F)c1	-0.22	i	i	i	-6	i	/	/	/
Cc1ccc2c(c1)C1CN(C)CCC1N2C(=O)Nc1cccc(Cl)c1 (centres undefined)	-1.4	i	7*	i	-13	i	/	/	/	KCNQ1 block val=0;CHO KCNQ1 ctr=0.49;KCNQ2 spec=i;KCNQ1 KCNE1 spec=i
Cc1ccc2c(c1)C1CN(C)CCC1N2C(=S)Nc1cccnc1 (centres undefined)	0.84	i	i	i	-11	i	/	/	/
COc1cc(CN2CCN(c3cc(C)ccc3C)CC2)ccc1O	-1.6	i	i	i	-13	i	i	i	i
Cc1ccc(OCCn2cccc2/C=C2/C(=O)NC(=O)N(Cc3ccco3)C2=O)cc1	-1.5	i	i	i	-4	i	i	i	i
O=C(c1ccc(Cl)cc1)C1CCCN(Cc2ccc3nonc3c2)C1 (centres undefined)	-2	-9.2*	i	i	-13	-8.1*	58%*	i	i	KCNK3 confirm=95*;KCNK3 noninduced=i
Cc1ccc(/C=C2\C(=O)NC(=S)N(c3ccc(F)cc3)C2=O)o1	-2.4	i	i	i	0	i	/	/	/
O=C1/C(=C\c2cc3c(cc2Cl)OCO3)N2CCC1CC2	-0.9	i	i	i	4	i	i	i	i
COc1ccc(C(=O)C2CCCN(C3CSCCSC3)C2)c(C)c1 (centres undefined)	-1.2	i	i	i	-8	i	i	i	i
CC(C)Oc1cccc(C(=O)C2CCCN(Cc3ccon3)C2)c1 (centres undefined)	0.05	i	i	i	-14	i	/	/	/
CN(C)CCSCc1nnc2n1-c1ccc(Cl)cc1C(c1ccccc1Cl)=NC2	-0.4	i	i	i	-12	i	/	/	/
C/C=C1\NC(=O)[C@@H](NC(=O)[C@H](CCc2ccc(O)cc2)NC(=O)[C@H](C)NC(=O)[C@H](O)CO)[C@@H](C)OC(=O)[C@H](C(C)C)NC(=O)[C@H](Cc2ccc(O)cc2)N(C)C(=O)[C@H](Cc2ccccc2)N2C(=O)C(CC[C@H]2O)NC1=O (some centres undefined)	/	i	/	/	/	/	/	/	/
COc1ccccc1N1CCN(C2CCCN(C(=O)COc3ccccc3Cl)C2)CC1 (centres undefined)	1.1	i	i	i	-9	i	i	i	i
Cc1cccc(C(=O)Nc2ccc(Cl)cc2C(=O)c2ccccc2)c1	0.15	i	i	i	-10	-8.4*	32%*	i	31%*
NC1=NC(c2cccnc2)n2c(nc3ccccc32)N1 (centres undefined)	0.58	/	i	i	-6	i	/	/	/
CN(C)C(=O)Oc1ccc(Br)cc1C(=O)Nc1ccc(F)c(Cl)c1	-0.1	i	i	i	-13	i	/	/	/
O=C(c1cccs1)c1cn(Cc2ccccc2Cl)c2ccccc12	-0.29	i	i	i	-16	i	/	/	/
O=C(c1ccccc1F)c1cn(Cc2ccccc2)c2ccccc12	-0.35	-9.4*	6*	i	-9	-7.5*	/	/	/	KCNQ1 block val=85*;CHO KCNQ1 ctr=0.43;KCNQ2 spec=85%*;KCNQ1 KCNE1 spec=130%*;KCNK3 confirm=113*;KCNK3 noninduced=0.16*
O=C(CN1CC=C(c2ccccc2)CC1)NC(=O)NC1CCCCC1	-1.5	i	i	i	-9	i	i	i	i
COC(=O)C1=C(c2ccc(OC)c(OC)c2)C[C@@H]2CC[C@H]1N2C(=O)NCCNC(C)=O	/	i	/	/	/	/	/	/	/
CC1(C)C(=O)CC[C@@]2(C)C1=CCC1C2CC[C@]2(C)C(=O)CCC12 (some centres undefined)	/	i	/	/	/	/	/	/	/
COc1cccc(NC2=NCCCS2)c1	0.08	i	i	i	-2	i	/	/	/
CNC(=O)c1cccn(Cc2ccc(C(F)(F)F)cc2)c1=O	0.15	i	i	i	-2	i	/	/	/
Oc1cc(Cl)ccc1Oc1ccc(Cl)cc1Cl	1.2	i	9*	i	-6	-7.3*	/	/	/	KCNQ1 block val=52*;CHO KCNQ1 ctr=0.46;KCNQ2 spec=i;KCNQ1 KCNE1 spec=86%*
CCC1CN1P(=S)(N1CC1CC)N1CC1CC (centres undefined)	/	i	/	/	/	/	/	/	/
COc1ccc(N2C(=O)/C(=C/C=C/c3ccccc3[N+](=O)[O-])C(=O)NC2=S)cc1	-3.2	/	i	i	-15	i	/	/	/
